Consider eight compounds from ChEMBL document CHEMBL1667754, “Synthesis and biological activity of pyrazolothienotetrahydroisoquinoline and [1,2,4]triazolo[3,4-a]thienotetrahydroisoquinoline derivatives” (2011).

SMILES strings stand for the structures.

One assay relates to Aspergillus flavus. The assay is described as follows: Antifungal activity against Aspergillus flavus at 2% by disc diffusion assay.
Assay [1] relates to Scopulariopsis brevicaulis. Briefly: Antifungal activity against Scopulariopsis brevicaulis at 2% by disc diffusion assay. In general terms: Agar diffusion results depend on both activity and mobility in agar.
In the next assay the test system is Escherichia coli. The assay is described as follows: Antibacterial activity against Escherichia coli at 50 uL/well by well diffusion assay. It is filed as functional. An outline of the steps: (§1)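 Bauer-type diffusion assay. Test compounds were at 2% in DMSO. The read-out was the diameter (mm) of the inhibition zone, with chloramphenicol as the reference agent.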

A further assay has as its system Pseudomonas aeruginosa. The assay is described as follows: Antibacterial activity against Pseudomonas aeruginosa at 200 ug/disc by disc diffusion assay.
The test system of a further assay is Aspergillus niger. The assay is described as follows: Antifungal activity against Aspergillus niger at 2% by disc diffusion assay.
The subject of the next assay is Trichophyton rubrum. Briefly: Antifungal activity against Trichophyton rubrum at 50 uL/well by well diffusion assay. The format is functional. An outline of the steps: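 Agar discs (10 mm) carrying spores and hyphae were shaken in sterile distilled water. 1 mL of the spore suspension was plated and mixed with 15 mL molten SDA, then left to set. Compounds were at 2% in DMSO, applied per Bauer's diffusion method. The read-out was the inhibition zone (mm).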

For another assay, the system named is Candida albicans. The assay is described as follows: Antifungal activity against Candida albicans at 200 ug/disc by disc diffusion assay.
Another assay deals with Geotrichum candidum. The assay is described as follows: Antifungal activity against Geotrichum candidum at 2% by disc diffusion assay.
In the next assay the test system is Staphylococcus aureus. Briefly: Antibacterial activity against Staphylococcus aureus at 200 ug/disc by disc diffusion assay.
Another assay has as its system Fusarium oxysporum. The assay is described as follows: Antifungal activity against Fusarium oxysporum at 2% by disc diffusion assay.
The test system of the next assay is Micrococcus luteus. The assay is described as follows: Antibacterial activity against Micrococcus luteus at 50 uL/well by well diffusion assay. It is filed as functional. The essentials: as §1
A further assay concerns Serratia marcescens. Briefly: Antibacterial activity against Serratia marcescens at 200 ug/disc by disc diffusion assay.
Another assay has as its system Bacillus cereus. Briefly: Antibacterial activity against Bacillus cereus at 200 ug/disc by disc diffusion assay.

Consider `Cc1cc(C)n(-c2[nH]c(=S)c(C#N)c3c2CCCC3)n1`, for which the “diameter of the inhibition zone (DIZ)” value (with Aspergillus flavus; in assay [1]; with Escherichia coli; with Pseudomonas aeruginosa; in the assay with Aspergillus niger; with Trichophyton rubrum) was 0 mm throughout. Besides, the “diameter of the inhibition zone (DIZ)” value was 0 mm in the assay with Candida albicans; 0 mm in the assay on Geotrichum candidum; 8 mm in the assay on Staphylococcus aureus; 0 mm with Fusarium oxysporum; 0 mm in the assay with Micrococcus luteus; 0 mm with Serratia marcescens. Moreover, the “diameter of the inhibition zone (DIZ)” value with Bacillus cereus came out at 16 mm.
On to `N#Cc1c2c(c(-n3[nH]c(=O)cc3N)[nH]c1=S)CCCC2`, for which the “diameter of the inhibition zone (DIZ)” value (in the assay on Aspergillus flavus; in assay [1]; in the assay with Escherichia coli; in the assay with Pseudomonas aeruginosa; with Aspergillus niger; with Trichophyton rubrum) was 0 mm in each case. For the same compound, the “diameter of the inhibition zone (DIZ)” value with Candida albicans is recorded as 0 mm; in the assay with Geotrichum candidum it was 8 mm; in the assay on Staphylococcus aureus it was 0 mm; with Fusarium oxysporum it was 0 mm; in the assay with Micrococcus luteus, 10 mm; in the assay with Serratia marcescens it was 0 mm. Moreover, the “diameter of the inhibition zone (DIZ)” value in the assay on Bacillus cereus is reported as 9 mm.
Turning to `N#Cc1c2c(c(N3N=C(c4ccccc4)CC3=O)[nH]c1=S)CCCC2`, the “diameter of the inhibition zone (DIZ)” value came to 0 mm in the assay on Aspergillus flavus; 0 mm in assay [1]; 13 mm in the assay on Escherichia coli; 0 mm in the assay on Pseudomonas aeruginosa; 0 mm in the assay on Aspergillus niger; 14 mm in the assay on Trichophyton rubrum. For the same compound, the “diameter of the inhibition zone (DIZ)” value in the assay on Candida albicans, with Geotrichum candidum, in the assay on Staphylococcus aureus, in the assay on Fusarium oxysporum, in the assay on Micrococcus luteus and with Serratia marcescens was 0 mm each time. Also, the “diameter of the inhibition zone (DIZ)” value in the assay with Bacillus cereus was determined as 0 mm.
As to `N#CCSc1c(C#N)c2c(c3nncn13)CCCC2`, the “diameter of the inhibition zone (DIZ)” value with Aspergillus flavus was 0 mm; in assay [1] it was 0 mm; in the assay on Escherichia coli, 8 mm; in the assay with Pseudomonas aeruginosa, 0 mm; with Aspergillus niger it was 0 mm; in the assay with Trichophyton rubrum, 0 mm. Also, the “diameter of the inhibition zone (DIZ)” value in the assay with Candida albicans was 0 mm; in the assay with Geotrichum candidum, 0 mm; in the assay with Staphylococcus aureus, 10 mm; with Fusarium oxysporum, 0 mm; in the assay with Micrococcus luteus it was 11 mm; in the assay on Serratia marcescens, 12 mm. The “diameter of the inhibition zone (DIZ)” value in the assay on Bacillus cereus was 12 mm.
For `N#Cc1sc2c(c1N)c1c(c3nncn32)CCCC1`, the “diameter of the inhibition zone (DIZ)” value (in the assay with Aspergillus flavus; in assay [1]; in the assay on Escherichia coli; with Pseudomonas aeruginosa; in the assay with Aspergillus niger; in the assay on Trichophyton rubrum) was 0 mm throughout. For the same compound, the “diameter of the inhibition zone (DIZ)” value in the assay with Candida albicans is recorded as 0 mm; with Geotrichum candidum, 0 mm; in the assay on Staphylococcus aureus it was 9 mm; in the assay on Fusarium oxysporum it was 0 mm; in the assay with Micrococcus luteus, 0 mm; in the assay on Serratia marcescens, 11 mm. Further, the “diameter of the inhibition zone (DIZ)” value in the assay with Bacillus cereus turned out to be 11 mm.
Consider `CCOC(=O)CSc1c(C#N)c2c(c3nncn13)CCCC2`, for which the “diameter of the inhibition zone (DIZ)” value (with Aspergillus flavus; in assay [1]; in the assay with Escherichia coli; with Pseudomonas aeruginosa; in the assay with Aspergillus niger; in the assay with Trichophyton rubrum) was 0 mm throughout. The “diameter of the inhibition zone (DIZ)” value with Candida albicans is listed as 0 mm; in the assay with Geotrichum candidum, 0 mm; with Staphylococcus aureus, 0 mm; in the assay on Fusarium oxysporum, 0 mm; with Micrococcus luteus, 10 mm; with Serratia marcescens, 0 mm. Besides, in the assay on Bacillus cereus, the “diameter of the inhibition zone (DIZ)” value was determined as 11 mm.
Regarding `CCOC(=O)c1sc2c(c1N)c1c(c3nncn32)CCCC1`, the “diameter of the inhibition zone (DIZ)” value turned out to be 8 mm with Aspergillus flavus; 0 mm in [1]; 11 mm in the assay on Escherichia coli; 0 mm in the assay with Pseudomonas aeruginosa; 0 mm in the assay on Aspergillus niger; 0 mm in the assay on Trichophyton rubrum. Moreover, the “diameter of the inhibition zone (DIZ)” value is given as 10 mm in the assay on Candida albicans; 0 mm in the assay on Geotrichum candidum; 10 mm in the assay with Staphylococcus aureus; 0 mm in the assay with Fusarium oxysporum; 0 mm in the assay on Micrococcus luteus; 10 mm in the assay with Serratia marcescens. Moreover, in the assay with Bacillus cereus, the “diameter of the inhibition zone (DIZ)” value is 8 mm.
Regarding `N#Cc1c2c(c3nncn3c1SCC(N)=O)CCCC2`, the “diameter of the inhibition zone (DIZ)” value is reported as 0 mm in the assay on Aspergillus flavus; 0 mm in [1]; 12 mm in the assay with Escherichia coli; 0 mm in the assay on Pseudomonas aeruginosa; 0 mm in the assay on Aspergillus niger; 0 mm with Trichophyton rubrum. The “diameter of the inhibition zone (DIZ)” value in the assay on Candida albicans is reported as 0 mm; in the assay on Geotrichum candidum, 0 mm; in the assay with Staphylococcus aureus it was 8 mm; in the assay with Fusarium oxysporum it was 0 mm; with Micrococcus luteus, 0 mm; in the assay with Serratia marcescens it was 0 mm. For the same compound, the “diameter of the inhibition zone (DIZ)” value in the assay with Bacillus cereus turned out to be 13 mm.
